ChEMBL document CHEMBL1240380, “Acinetobacter baumannii increases tolerance to antibiotics in response to monovalent cations” (Antimicrob Agents Chemother, 2010)
Calls of active or inactive are those of the source. The calls are words filed in the database; no cut-off is given here.

Assays:
Acinetobacter baumannii [1] = assay: Antibacterial activity against Acinetobacter baumannii isolate 2824 isolated from human urine; format: functional, organism-based
Acinetobacter baumannii [2] = assay: Antibacterial activity against Acinetobacter baumannii isolate 510 isolated from human sputum; format: functional, organism-based
Acinetobacter baumannii [3] = assay: Antibacterial activity against Acinetobacter baumannii isolate 5191 isolated from human urine; format: functional, organism-based
Acinetobacter baumannii [4] = assay: Antibacterial activity against Acinetobacter baumannii isolate 4860 isolated from human urine; format: functional, organism-based
Acinetobacter baumannii [5] = assay: Antibacterial activity against Acinetobacter baumannii isolate 2898 isolated from human ankle; format: functional, organism-based
Acinetobacter baumannii [6] = assay: Antibacterial activity against Acinetobacter baumannii ATCC 17978 isolated from human CSF; format: functional, organism-based
Acinetobacter baumannii [7] = assay: Antibacterial activity against Acinetobacter baumannii using MHB medium assessed as bacterial growth at 4.5 mg/L after 12 hrs in presence of 30 mg/L efflux pump inhibitor PAbetaN; format: functional, organism-based
Acinetobacter baumannii [8] = assay: Antibacterial activity against Acinetobacter baumannii ATCC 17978 assessed as bacterial growth at 4.5 mg/L in presence of 150 mM NaCl; format: functional
In short: (§1)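 Overnight cultures were diluted 1:100 in NaCl-free MHB and grown to OD600 0.4. They were then diluted to 10^5 CFU/ml in MHB with or without 150 mM NaCl, plus or minus antibiotic. Growth was run in triplicate for 12 h at 37°C with shaking at 180 rpm, and OD600 was read every 2 h.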

Acinetobacter baumannii [9] = assay: Antibacterial activity against Acinetobacter baumannii using MHB medium with 150 mM assessed as bacterial growth at 4.5 mg/L after 12 hrs in presence of 30 mg/L efflux pump inhibitor PAbetaN; format: functional, organism-based
Acinetobacter baumannii [10] = assay: Antibacterial activity against Acinetobacter baumannii using MHB medium assessed as bacterial growth at 4.5 mg/L in presence of 150 mM of KCl; format: functional, organism-based
In short: as §1, with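 “Growth-curve challenge with 150 mM KCl in place of NaCl. Overnight” for “Overnight”, “KCl,” for “NaCl,”, “plus” for “plus or minus”, “Cultures ran” for “Growth was run”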

Compound | Activity (Acinetobacter baumannii [1]) | Activity (Acinetobacter baumannii [2]) | Activity (Acinetobacter baumannii [3]) | Activity (Acinetobacter baumannii [4]) | Activity (Acinetobacter baumannii [5]) | Activity (Acinetobacter baumannii [6]) | Activity (Acinetobacter baumannii [7]) | Activity (Acinetobacter baumannii [8]) | Activity (Acinetobacter baumannii [9]) | Activity (Acinetobacter baumannii [10])
CC(C)(O/N=C(\C(=O)N[C@@H]1C(=O)N2C(C(=O)[O-])=C(C[n+]3ccccc3)CS[C@H]12)c1csc(N)n1)C(=O)O | inactive | inactive | inactive | inactive | inactive | – | – | – | – | –
NC[C@H]1O[C@H](O[C@H]2[C@H](O)[C@@H](O[C@H]3O[C@H](CO)[C@@H](O)[C@H](N)[C@H]3O)[C@H](N)C[C@@H]2N)[C@H](N)C[C@@H]1O | inactive | inactive | inactive | inactive | inactive | Active | – | – | – | –
NCC[C@H](O)C(=O)N[C@@H]1C[C@H](N)[C@@H](O[C@H]2O[C@H](CN)[C@@H](O)[C@H](O)[C@H]2O)[C@H](O)[C@H]1O[C@H]1O[C@H](CO)[C@@H](O)[C@H](N)[C@H]1O | inactive | inactive | inactive | inactive | inactive | Active | Active | inactive | inactive | inactive
CO/N=C(\C(=O)N[C@@H]1C(=O)N2C(C(=O)O)=C(CSc3nc(=O)c(O)nn3C)CS[C@H]12)c1csc(N)n1 | inactive | inactive | inactive | inactive | inactive | – | – | – | – | –
O=C(O)c1cn(C2CC2)c2cc(N3CCNCC3)c(F)cc2c1=O | inactive | inactive | inactive | inactive | inactive | – | – | – | – | –
C[C@@H](O)[C@H]1C(=O)N2C(C(=O)O)=C(S[C@@H]3CN[C@H](C(=O)N(C)C)C3)[C@H](C)[C@H]12 | Active | Active | – | – | Active | Active | – | – | – | –
C[C@H]1[C@H](NC(=O)/C(=N\OC(C)(C)C(=O)O)c2csc(N)n2)C(=O)N1S(=O)(=O)O | inactive | inactive | inactive | inactive | inactive | inactive | – | – | – | –
